Data from ChEMBL document CHEMBL1143577, “Syntheses and biological activities of rebeccamycin analogues with uncommon sugars” (J Med Chem, 2005).

Legend:
[1] = system: K562; experiment: Inhibitory concentration against […] leukemia cell line in MTS assay; format: functional, cell-based; details: Homo sapiens
Method in brief: (§1)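 Cells grown in RPMI 1640 with 10% FBS, 1% nonessential amino acids, penicillin-streptomycin, 37 °C, 5% CO2. Exponentially growing cells were then exposed to a range of compound concentrations for 72 h. MTS (2 mg/mL) plus PMS (25 µM) was added for 3 h, and absorbance was read at 490 nm. IC50 came from dose-response curves of % growth versus untreated control.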

[2] = system: SW-620; experiment: Inhibitory concentration against SW620 colorectal carcinoma cell line in MTS assay; format: functional, cell-based, Homo sapiens; method in brief: as §1

Row | IC50 [1] [µM] | IC50 ([2]; Homo sapiens, SW-620) [µM] | IC50 ([2]; sw-620) [µM] | Structure (SMILES)
1 | 40 | > 100 | – | CN1C(=O)c2c(c3c4ccccc4[nH]c3c3[nH]c4ccccc4c23)C1=O
2 | – | – | 34 | CC1OC(n2c3ccccc3c3c4c(c5c6ccccc6[nH]c5c32)C(=O)N(C)C4=O)CC(O)C1O (stereo in doubt; 6)
3 | 6 | 4 | – | CO[C@H]1[C@H](O)[C@@H](O)[C@H](n2c3c(Cl)cccc3c3c4c(c5c6cccc(Cl)c6[nH]c5c32)C(=O)NC4=O)O[C@@H]1CO [REBECCAMYCIN]
4 | 4 | 2 | – | O=C1c2c(c3c4ccccc4n(C4OC(CO)C(O)C(O)C4O)c3c3[nH]c4ccccc4c23)C(=O)N1CCCn1ccnc1 (stereo not drawn)
5 | > 100 | > 100 | – | CC1OC(n2c3ccccc3c3c4c(c5c6ccccc6[nH]c5c32)C(=O)N(N)C4=O)CC(O)C1O (stereo not drawn)
6 | 12 | 13 | – | CN1C(=O)c2c(c3c4ccccc4n(C4CC(O)C(O)C(CO)O4)c3c3[nH]c4ccccc4c23)C1=O (stereo not drawn)
7 | 26 | 24 | – | CC1OC(n2c3ccccc3c3c4c(c5c6ccccc6[nH]c5c32)C(=O)N(C)C4=O)CC(O)C1O (stereo in doubt; 5)
8 | > 50 | > 50 | – | O=C1c2c(c3c4ccccc4n(C4OC(COCc5ccccc5)C(OCc5ccccc5)C(OCc5ccccc5)C4OCc4ccccc4)c3c3[nH]c4ccccc4c23)C(=O)N1CCCn1ccnc1 (stereo not drawn)
9 | 55 | > 100 | – | CC1OC(n2c3ccccc3c3c4c(c5c6ccccc6[nH]c5c32)C(=O)OC4=O)CC(N)C1O (stereo not drawn)
10 | 53 | 76 | – | CC1OC(n2c3ccccc3c3c4c(c5c6ccccc6[nH]c5c32)C(=O)OC4=O)CC(NCc2ccccc2)C1O (stereo not drawn)
11 | 34 | > 100 | – | CC1OC(n2c3ccccc3c3c4c(c5c6ccccc6[nH]c5c32)C(=O)N(C)C4=O)CC(NCc2ccccc2)C1O (stereo not drawn)
12 | 3 | 5 | – | CN1C(=O)c2c(c3c4ccccc4n(C4OC(CO)C(O)C(O)C4O)c3c3[nH]c4ccccc4c23)C1=O (stereo not drawn)
